Laboratory results from ChEMBL document CHEMBL1155014, “On the antibiotic activity of oxazolomycin” (2008).
Values after ≈ are worked out from the molar mass of the structure shown. Active and inactive are the calls of the source. No cut-off for these calls is given here.

Legend:
Type in all cases: functional
Staphylococcus aureus [1] = test: Antibacterial activity against Staphylococcus aureus NCTC 6571 at 4 mg/ml by hole plate method; settings: for zone of inhibition at 4000 µg/mL: read-out: IZ
In short: (§1)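 Hole-plate assay on bioassay plates seeded with the test organism. Compounds at 4 mg/ml in 7:3 DMSO/H2O were loaded into wells and incubated overnight at 37 °C. Inhibition zone diameters were then measured.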

Escherichia coli [2] = test: Antibacterial activity against Escherichia coli X580 at 4 mg/ml by hole plate method; settings: for zone of inhibition at 4000 µg/mL: read-out: IZ; in short: as §1
Escherichia coli [3] = test: Antibacterial activity against Escherichia coli X580 at 4 mg/ml by hole plate method relative to cephalosporin C
In short: (§2)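 Hole-plate diffusion: compound solutions at 4 mg/ml (7:3 DMSO/H2O) were placed in wells and incubated overnight at 37 °C. Inhibition zone diameters were measured, and potency was expressed as zone size per mg/ml relative to standards prepared with cephalosporin C.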

Escherichia coli [4] = test: Antibacterial activity against Escherichia coli X580 by serial dilution
In short: (§3)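 MIC estimated by serial dilution of compound, each dilution assayed by the hole-plate method (overnight, 37 °C). The end point is the dilution at which no inhibition zone is obtained.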

Staphylococcus aureus [5] = test: Antibacterial activity against Staphylococcus aureus NCTC 6571 at 4 mg/ml by hole plate method relative to cephalosporin C; in short: as §2
Staphylococcus aureus [6] = test: Antibacterial activity against Staphylococcus aureus NCTC 6571 by serial dilution; in short: as §3

CC(C)(C(=O)NCc1ccccc1)C(O)c1ccccc1 (centres undefined)
Activity (Staphylococcus aureus [1]): inactive | zone of inhibition at 4000 µg/mL (Escherichia coli [2]): 17 mm | Activity (Escherichia coli [3]): 0.005 millimeter/mg/ml | MIC (Escherichia coli [4]): 500 µg/mL (≈ 1760 µM)

C#CCNC(=O)C(C)(C)C(O)c1ccccc1 (centres undefined)
Activity (Staphylococcus aureus [1]): inactive | zone of inhibition at 4000 µg/mL (Escherichia coli [2]): 15 mm | Activity (Escherichia coli [3]): 0.003 millimeter/mg/ml

C=CCNC(=O)C(C)(C)C1(O)CCCCC1
Activity (Staphylococcus aureus [1]): inactive | Activity (Escherichia coli [2]): inactive

C=CCNC(=O)C(C)(C)C(O)c1ccccc1 (racemic)
Activity (Staphylococcus aureus [1]): inactive | Activity (Escherichia coli [2]): inactive

C=CCNC(=O)C(C)(C)C(O)CCCCCCC (centres undefined)
Activity (Staphylococcus aureus [1]): inactive | zone of inhibition at 4000 µg/mL (Escherichia coli [2]): 22 mm | Activity (Escherichia coli [3]): 0.01 millimeter/mg/ml | MIC (Escherichia coli [4]): 1000 µg/mL (≈ 3920 µM)

C=CCNC(=O)C(C)(C)C(O)c1ccccc1/C=C/c1ccccc1 (centres undefined)
zone of inhibition at 4000 µg/mL (Staphylococcus aureus [1]): 14 mm | Activity (Staphylococcus aureus [5]): 0.06 millimeter/mg/ml | zone of inhibition at 4000 µg/mL (Escherichia coli [2]): 20 mm | Activity (Escherichia coli [3]): 0.01 millimeter/mg/ml | MIC (Escherichia coli [4]): 500 µg/mL (≈ 1490 µM)

CC(C)(C(N)=O)C(O)/C=C/c1ccccc1 (centres undefined)
Activity (Staphylococcus aureus [1]): inactive | Activity (Escherichia coli [2]): inactive

C=CCNC(=O)C(C)(C)C(O)Cc1ccccc1 (centres undefined)
Activity (Staphylococcus aureus [1]): inactive | Activity (Escherichia coli [2]): inactive

C=CCNC(=O)C(C)(C)C(O)CCCCc1ccccc1 (racemic)
zone of inhibition at 4000 µg/mL (Staphylococcus aureus [1]): 17 mm | Activity (Staphylococcus aureus [5]): 0.08 millimeter/mg/ml | zone of inhibition at 4000 µg/mL (Escherichia coli [2]): 23 mm | Activity (Escherichia coli [3]): 0.01 millimeter/mg/ml | MIC (Staphylococcus aureus [6]): 4000 µg/mL (≈ 13800 µM) | MIC (Escherichia coli [4]): 500 µg/mL (≈ 1730 µM)

CC(C)(C(=O)NCc1ccc(Br)cc1)C(O)c1ccccc1 (centres undefined)
Activity (Staphylococcus aureus [1]): inactive | Activity (Escherichia coli [2]): inactive

CCCNC(=O)C(C)(C)C(O)c1ccccc1 (centres undefined)
Activity (Staphylococcus aureus [1]): inactive | Activity (Escherichia coli [2]): inactive

C/C(=C/C=C/c1ccccc1)C(O)C(C)(C)C(N)=O (centres undefined)
zone of inhibition at 4000 µg/mL (Staphylococcus aureus [1]): 14 mm | Activity (Staphylococcus aureus [5]): 0.05 millimeter/mg/ml | zone of inhibition at 4000 µg/mL (Escherichia coli [2]): 28 mm | Activity (Escherichia coli [3]): 0.03 millimeter/mg/ml | MIC (Escherichia coli [4]): 1000 µg/mL (≈ 3860 µM)
